In article PMC4851236 (Nature, 2016):
Entries after “also recorded” stand apart in the source; their conditions may differ.

How the values were obtained:
TR146 cells [1] = assay: Western blotting of phospho-MKP1 and c-Fos induction; format: cell-based, human; settings: for Induction of p-MKP1 and c-Fos by peptide fragments: 15 µM, 2 h, individually or in combination; for Induction of p-MKP1 and c-Fos: serum-free DMEM, 2 h post-stimulation, Western blot, Ece1-I-VIII incubated at 1.5 – 70 µM (Fig. 2a: 1.5 µM)
Summary of the method: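 Serum-starved TR146 cells treated for 2 h in serum-free DMEM, then lysed on ice for 30 min in modified RIPA buffer (pH 7.4) with protease and phosphatase inhibitors. 20 µg protein resolved on 12% SDS-PAGE and transferred to nitrocellulose. Blots probed for phospho-MKP1 and c-Fos (primary 1:1000, HRP secondary 1:10,000), detected by chemiluminescence. α-actin used as loading control.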

TR146 cells [2] = assay: Cytokine determination in culture supernatants; format: cell-based, human; settings: for Induction of cytokines (G-CSF) by peptide fragments: 15 µM, 24 h, individually or in combination
TR146 cells [3] = assay: Cell damage assay; format: cell-based, human; settings: for Damage of epithelial cells (LDH release) by peptide fragments: 70 µM, 24 h, individually or in combination; for Induction of damage (LDH release): Ece1-I-VIII at 70 µM (Fig. 2b)
Summary of the method: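 Confluent TR146 cells serum-starved overnight, then exposed to test peptides for 24 h in serum-free DMEM. Culture supernatants assayed for lactate dehydrogenase activity with a colorimetric cytotoxicity kit. Activity quantified against a recombinant porcine LDH standard curve.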

[4] = FRET intercalation into phospholipid liposomes; settings: phospholipid liposomes (DOPC with or without cholesterol), 100 mM KCl, 5 mM HEPES, pH 7.0
Summary of the method: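 Probe-dilution FRET assay. Phospholipid liposomes carried 1% (mol/mol) each of donor NBD-PE and acceptor rhodamine-PE. Lipids were dried from chloroform, taken up in 100 mM KCl, 5 mM HEPES, pH 7.0, and tip-sonicated. They then went through three 30 min cycles of 60°C heating and 4°C cooling and were held at 4°C for at least 12 h. After test peptide addition, intercalation was read as the rise in the donor (531 nm) to acceptor (593 nm) intensity ratio.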

[5] = Impedance spectroscopy of tethered bilayer lipid membranes; settings: tBLMs, DOPC with or without cholesterol, 100 mM KCl, 5 mM HEPES, pH 7.0, room temperature
Summary of the method: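 tBLMs (10% tethering, 90% spacer lipids) were formed by solvent exchange from 3 mM lipid in ethanol, then buffered in 100 mM KCl, 5 mM HEPES, pH 7.0. Membranes were rinsed three times with buffer. Conductance and capacitance were recorded for 20 min before test peptide was injected at various concentrations, all at room temperature. Concentration-dependent conductance changes were averaged.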

Planar lipid bilayers = settings: 5 mM HEPES, 100 mM KCl, pH 7.0, 37°C, Ece1-III62–93 0.125 µM (DOPC), Ece1-III62–92K 4 µM
Summary of the method: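 Montal-Mueller planar bilayers were bathed in 5 mM HEPES, 100 mM KCl, pH 7.0 (specific conductivity 17.2 mS/cm) at 37°C. Test peptide was added and membrane current was recorded for permeabilization events up to rupture.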

TR146 cells [6] = assay: Calcium flux; format: cell-based, human; settings: Fura-2, readings up to 3 h
Summary of the method: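 Confluent TR146 monolayers loaded for 1 h at 37°C/5% CO2 with Fura-2 (2.5 mM stock in Pluronic F-127/DMSO) plus probenecid in HEPES-buffered saline (2 mM CaCl2, 10 mM glucose, pH 7.4). Dye then replaced by saline. Baseline read for 10 min at excitation 340 nm/emission 520 nm. Peptides added at different concentrations. Cytosolic calcium expressed as a fluorescence ratio.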

[7] = Circular dichroism spectroscopy; format: physicochemical; settings: 15 µM peptide, 100 mM KCl, 5 mM HEPES, pH 7
Summary of the method: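 Peptide at 15 µM in 100 mM KCl, 5 mM HEPES, pH 7.0, in a 1.0 mm quartz cuvette, run at 25°C and 40°C. Spectra are the average of four scans, collected at 1 nm intervals with 2 nm bandwidth.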

red blood cells = assay: Hemolysis of red blood cells; format: cell-based; settings: not shown
TR146 cells [8] = assay: Transcription factor; format: cell-based, human; settings: 3 h post-stimulation, sub-lytic concentrations
Summary of the method: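 Serum-starved TR146 cells treated for 3 h in serum-free DMEM. Nuclear proteins recovered by differential lysis. 5 µg nuclear extract assayed for c-Fos DNA binding by plate-based transcription factor ELISA. Results expressed as fold-change in A450nm relative to resting cells.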

TR146 cells [9] = assay: Whole cell patch clamp; format: cell-based, human; settings: membrane potential −60 mV, room temperature
Summary of the method: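 TR146 cells cultured 48 h and recorded at 10–30% confluence while superfused with modified Krebs solution (pH 7.4). Pipettes 5–7 MΩ, filled with potassium acetate/KCl/HEPES/EGTA solution (free Ca2+ 40 nM). Current-voltage curves from 1 s steps, −100 to +50 mV. Treatments added to superfusate at final concentration, with vehicle controls and an ionomycin positive control. Cells analysed counted per condition.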

[10] = system: multiple human epithelial cell types; assay: Direct lysis of epithelial cells; format: cell-based; settings: not shown

Row | Substance | Induction of p-MKP1 and c-Fos by peptide fragments (TR146 cells [1]) | Induction of cytokines (G-CSF) by peptide fragments (TR146 cells [2]) | Damage of epithelial cells (LDH release) by peptide fragments (TR146 cells [3]) | Intercalation into lipid membranes (FRET) [4] | Permeabilization of tethered lipid membranes (conductance) [5] | Lesions induced in planar lipid membranes (Planar lipid bilayers) | Calcium influx (intracellular calcium level) (TR146 cells [6]) | Induction of p-MKP1 and c-Fos (TR146 cells [1]) | Secondary structure by circular dichroism [7] | Induction of G-CSF secretion (TR146 cells [2]; 24 h post-stimulation) | Induction of damage (LDH release) (TR146 cells [3]; 24 h post-stimulation) | also measured
1 | Ece1-III62–85: N-terminal hydrophobic region of Ece1-III62–93 | Neither | Neither | Neither | – | – | – | – | – | – | – | – | –
2 | Ece1-III86–93: C-terminal hydrophilic region of Ece1-III62–93 (KAFKGNKR; UniProt Q07730 86-93, looked up, fragment) | Neither | Neither | Neither | – | – | – | – | – | – | – | – | –
3 | SIIGIIMGILGNIPQVIQIIMSIVKAFKGNK [Ece1-III62–92K] | – | – | – | induces | induces | heterogeneous and transient lesions leading to membrane rupture | induces | induces | α-helical | induces | induces | Induction of IL-1α secretion (TR146 cells [2]; 24 h post-stimulation): induces
4 | SIIGIIMGILGNIPQVIQIIMSIVKAFKGNKR [Ece1-III62–93] | – | – | – | able to efficiently intercalate; also recorded: slightly enhanced intercalation for pure DOPC | enhanced in the presence of cholesterol | heterogeneous and transient lesions leading finally to a rupture of the membrane | associated with calcium influx | induced | α-helical conformation | – | induced | Hemolysis of red blood cells (red blood cells): induce hemolysis of red blood cells; Concentrations sufficient to induce c-Fos DNA binding (TR146 cells [8]): 1.5 to 15 µM; Evoked current in epithelial cells (patch clamp) (TR146 cells [9]): causes an inward current; Direct lysis of multiple human epithelial cell types [10]: directly lyse multiple human epithelial cell types; Concentrations required to induce damage-associated cytokine IL-1α (TR146 cells [2]; 24 h post-stimulation): 70 µM; Concentrations required to induce damage-associated cytokine IL-6 (TR146 cells [2]; 24 h post-stimulation): 70 µM; Concentrations sufficient to induce G-CSF (TR146 cells [2]; 24 h post-stimulation): 1.5 to 15 µM; Concentrations sufficient to induce GM-CSF (TR146 cells [2]; 24 h post-stimulation): 1.5 to 15 µM; Induction of cytokines (TR146 cells [2]; 24 h post-stimulation, peptides 1.5 – 70 µM): induced; Concentrations required to induce damage (LDH release) (TR146 cells [3]; 24 h post-stimulation): 70 µM
5 | Ece1-III62–93AA: Ece1-III62–93 with C-terminal KR motif substituted to AA | – | – | – | did not affect membrane intercalation | significantly reduced | – | significantly reduced | still induced | – | still induced | significantly reduced | –
